Data as given in ChEMBL document CHEMBL1629440, “Synthesis and pharmacological properties of novel hydrophilic 5-HT4 receptor antagonists” (Bioorg Med Chem, 2010).

Legend:
[1] = target: T1, 5-hydroxytryptamine receptor 4 (Homo sapiens, UniProt Q13639); assay: Antagonistic activity at human 5HT4 receptor expressed in HEK293 cells assessed as inhibition of 5-HT stimulated ADCY activity after 20 mins; assay type: functional, cell-based
Procedure, shortened: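 Membranes from HEK293 cells stably expressing human 5-HT4(b) at low level (400 fmol/mg). Adenylyl cyclase activity was stimulated by 1 µM 5-HT with 21 antagonist concentrations, 0.1 mM [α-32P]ATP, 4 mM MgCl2, 1 mM IBMX, GTP and ATP-regenerating system, 32 °C, 20 min. [32P]cAMP was isolated on Dowex/alumina columns. IC50 was fitted by non-linear regression and Kb calculated using 5-HT EC50.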

[2] = target: T1, 5-hydroxytryptamine receptor 4; assay: Displacement of [3H]GR113808 from human 5HT4 receptor expressed in HEK293 cells by liquid scintillation counting; assay type: cell-based
Procedure, shortened: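 Membranes from HEK293 line stably expressing human 5-HT4(b) at high level (5000 fmol/mg). Incubated with 0.3 nM [3H]GR113808 and 21 competitor concentrations in Tris-HCl pH 7.5, EDTA, EGTA, 2 mM MgCl2, ascorbate, 0.1% BSA, 100 µM GTP, room temperature 1 h. Filtered onto PEI-soaked filters, washed, scintillation counted. Ki derived from IC50 via Ki = IC50/(1+L/Kd).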

[3] = Lipophilicity, log D of the compound in octanol buffer at pH 7.4; assay type: physicochemical
Procedure, shortened: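 Distribution between octanol and aqueous buffer at pH 7.4. Both phases were diluted and ligand concentration in each measured by HPLC. Not determined where micelles formed.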

[4] = target: 5-hydroxytryptamine receptor 1A (Homo sapiens, UniProt P08908); assay: Binding affinity to 5HT1A receptor
[5] = target: 5-hydroxytryptamine receptor 1B (Homo sapiens, UniProt P28222); assay: Binding affinity to 5HT1B receptor
[6] = target: 5-hydroxytryptamine receptor 1D (Homo sapiens, UniProt P28221); assay: Binding affinity to 5HT1D receptor
[7] = target: 5-hydroxytryptamine receptor 1E (Homo sapiens, UniProt P28566); assay: Binding affinity to 5HT1E receptor
[8] = target: 5-hydroxytryptamine receptor 2A (Homo sapiens, UniProt P28223); assay: Binding affinity to 5HT2A receptor
[9] = target: 5-hydroxytryptamine receptor 2B (Homo sapiens, UniProt P41595); assay: Binding affinity to 5HT2B receptor
[10] = target: 5-hydroxytryptamine receptor 2C (Homo sapiens, UniProt P28335); assay: Binding affinity to 5HT2C receptor
[11] = target: 5-hydroxytryptamine receptor 3A (Homo sapiens, UniProt P46098); assay: Binding affinity to 5HT3 receptor
[12] = target: 5-hydroxytryptamine receptor 5A (Homo sapiens, UniProt P47898); assay: Binding affinity to 5HT5A receptor
[13] = target: 5-hydroxytryptamine receptor 6 (Homo sapiens, UniProt P50406); assay: Binding affinity to 5HT6 receptor
[14] = target: 5-hydroxytryptamine receptor 7 (Homo sapiens, UniProt P34969); assay: Binding affinity to 5HT7 receptor
[15] = target: Alpha-1A adrenergic receptor (Homo sapiens, UniProt P35348); assay: Binding affinity to alpha1A adrenergic receptor
[16] = target: Alpha-1B adrenergic receptor (Homo sapiens, UniProt P35368); assay: Binding affinity to Alpha-1B adrenergic receptor
[17] = target: Alpha-1D adrenergic receptor (Homo sapiens, UniProt P25100); assay: Binding affinity to Alpha-1D adrenergic receptor
[18] = target: Alpha-2A adrenergic receptor (Homo sapiens, UniProt P08913); assay: Binding affinity to alpha2A adrenergic receptor
[19] = target: Alpha-2B adrenergic receptor (Homo sapiens, UniProt P18089); assay: Binding affinity to alpha2B adrenergic receptor
[20] = target: Alpha-2C adrenergic receptor (Homo sapiens, UniProt P18825); assay: Binding affinity to Alpha-2C adrenergic receptor
[21] = target: Beta-1 adrenergic receptor (Homo sapiens, UniProt P08588); assay: Binding affinity to beta1 adrenergic receptor
[22] = target: Beta-2 adrenergic receptor (Homo sapiens, UniProt P07550); assay: Binding affinity to beta2 adrenergic receptor
[23] = target: Beta-3 adrenergic receptor (Homo sapiens, UniProt P13945); assay: Binding affinity to beta3 adrenergic receptor
D(1A) dopamine receptor = D(1A) dopamine receptor (Homo sapiens, UniProt P21728); assay: Binding affinity to dopamine receptor D1
D(2) dopamine receptor = D(2) dopamine receptor (Homo sapiens, UniProt P14416); assay: Binding affinity to dopamine receptor D2
D(3) dopamine receptor = D(3) dopamine receptor (Homo sapiens, UniProt P35462); assay: Binding affinity to dopamine receptor D3
D(4) dopamine receptor = D(4) dopamine receptor (Homo sapiens, UniProt P21917); assay: Binding affinity to dopamine receptor D4
D(1B) dopamine receptor = D(1B) dopamine receptor (Homo sapiens, UniProt P21918); assay: Binding affinity to dopamine receptor D5
Histamine H1 receptor = Histamine H1 receptor (Homo sapiens, UniProt P35367); assay: Binding affinity to Histamine receptor H1
Histamine H2 receptor = Histamine H2 receptor (Homo sapiens, UniProt P25021); assay: Binding affinity to Histamine receptor H2
Histamine H3 receptor = Histamine H3 receptor (Homo sapiens, UniProt Q9Y5N1); assay: Binding affinity to Histamine receptor H3
Histamine H4 receptor = Histamine H4 receptor (Homo sapiens, UniProt Q9H3N8); assay: Binding affinity to Histamine receptor H4
[24] = target: Muscarinic acetylcholine receptor M1 (Homo sapiens, UniProt P11229); assay: Binding affinity to muscarinic acetylcholine receptor M1
[25] = target: Muscarinic acetylcholine receptor M2 (Homo sapiens, UniProt P08172); assay: Binding affinity to muscarinic acetylcholine receptor M2
[26] = target: Muscarinic acetylcholine receptor M3 (Homo sapiens, UniProt P20309); assay: Binding affinity to muscarinic acetylcholine receptor M3
[27] = target: Muscarinic acetylcholine receptor M4 (Homo sapiens, UniProt P08173); assay: Binding affinity to muscarinic acetylcholine receptor M4
[28] = target: Muscarinic acetylcholine receptor M5 (Homo sapiens, UniProt P08912); assay: Binding affinity to muscarinic acetylcholine receptor M5
[29] = target: Delta-type opioid receptor (Homo sapiens, UniProt P41143); assay: Binding affinity to opioid receptor DOR
[30] = target: Kappa-type opioid receptor (Homo sapiens, UniProt P41145); assay: Binding affinity to opioid receptor KOR
Mu-type opioid receptor = Mu-type opioid receptor (Homo sapiens, UniProt P35372); assay: Binding affinity to opioid receptor MOR
[31] = Binding affinity to opioid receptor Sigma2
[32] = target: Sigma non-opioid intracellular receptor 1 (Homo sapiens, UniProt Q99720); assay: Binding affinity to opioid receptor Sigma1
[33] = Binding affinity to GABA receptor BDZ-site
[34] = Binding affinity to GABA-A receptor muscimol site
[35] = target: Sodium-dependent dopamine transporter (Homo sapiens, UniProt Q01959); assay: Binding affinity to DAT
[36] = target: Sodium-dependent serotonin transporter (Homo sapiens, UniProt P31645); assay: Binding affinity to SERT
[37] = Half life in bovine plasma by HPLC; assay type: ADME, Bos taurus; conditions: cattle
Procedure, shortened: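 Ester incubated at 40 µM initial concentration in bovine plasma at 37 °C for up to 10 h. Aliquots were removed at intervals and H3PO4 added to release protein-bound drug. Parent ester and free-acid degradation product were quantified by HPLC, and half-life was calculated.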

[38] = target: T1, 5-hydroxytryptamine receptor 4; assay: Antagonistic activity at human 5HT4 receptor expressed in HEK293 cells; assay type: functional, cell-based

T1 sequence (Q13639 whole entry): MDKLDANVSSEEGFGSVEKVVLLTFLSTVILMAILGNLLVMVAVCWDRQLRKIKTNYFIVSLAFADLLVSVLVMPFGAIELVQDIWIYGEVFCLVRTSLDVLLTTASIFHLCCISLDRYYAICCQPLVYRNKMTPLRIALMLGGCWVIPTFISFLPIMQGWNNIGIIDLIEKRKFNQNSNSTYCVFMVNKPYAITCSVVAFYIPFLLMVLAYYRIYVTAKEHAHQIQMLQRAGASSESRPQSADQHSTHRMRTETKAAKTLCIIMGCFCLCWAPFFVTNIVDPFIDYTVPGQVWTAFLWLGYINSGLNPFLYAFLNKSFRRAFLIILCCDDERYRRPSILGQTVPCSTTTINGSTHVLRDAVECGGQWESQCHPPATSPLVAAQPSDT
Chain of 5-hydroxytryptamine receptor 2C (P28335 whole entry): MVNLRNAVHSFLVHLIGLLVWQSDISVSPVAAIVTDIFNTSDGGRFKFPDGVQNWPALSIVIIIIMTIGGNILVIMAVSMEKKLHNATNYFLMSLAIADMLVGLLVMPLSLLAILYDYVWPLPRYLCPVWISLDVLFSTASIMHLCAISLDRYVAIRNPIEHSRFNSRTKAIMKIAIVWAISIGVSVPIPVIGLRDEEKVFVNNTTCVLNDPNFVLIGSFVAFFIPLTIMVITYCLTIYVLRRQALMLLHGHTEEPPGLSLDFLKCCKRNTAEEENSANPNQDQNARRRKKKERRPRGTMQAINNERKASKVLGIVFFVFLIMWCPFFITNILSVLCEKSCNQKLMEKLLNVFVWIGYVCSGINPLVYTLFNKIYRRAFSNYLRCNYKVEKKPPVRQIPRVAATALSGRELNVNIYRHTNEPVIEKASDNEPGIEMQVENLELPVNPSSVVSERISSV
Chain of Alpha-2B adrenergic receptor (P18089 whole entry): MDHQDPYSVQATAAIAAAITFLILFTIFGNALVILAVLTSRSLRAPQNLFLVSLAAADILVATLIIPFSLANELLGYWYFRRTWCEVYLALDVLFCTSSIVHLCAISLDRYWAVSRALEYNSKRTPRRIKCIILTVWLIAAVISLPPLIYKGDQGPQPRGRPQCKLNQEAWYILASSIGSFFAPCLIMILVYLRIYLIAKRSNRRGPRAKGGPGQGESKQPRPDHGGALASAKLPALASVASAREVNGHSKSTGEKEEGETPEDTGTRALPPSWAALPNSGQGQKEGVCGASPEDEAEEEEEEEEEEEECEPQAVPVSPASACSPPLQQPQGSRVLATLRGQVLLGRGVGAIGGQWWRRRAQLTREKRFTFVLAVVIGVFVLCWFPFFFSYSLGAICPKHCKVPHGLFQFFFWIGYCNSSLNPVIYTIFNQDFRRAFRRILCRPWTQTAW
Chain of D(1B) dopamine receptor (P21918 whole entry): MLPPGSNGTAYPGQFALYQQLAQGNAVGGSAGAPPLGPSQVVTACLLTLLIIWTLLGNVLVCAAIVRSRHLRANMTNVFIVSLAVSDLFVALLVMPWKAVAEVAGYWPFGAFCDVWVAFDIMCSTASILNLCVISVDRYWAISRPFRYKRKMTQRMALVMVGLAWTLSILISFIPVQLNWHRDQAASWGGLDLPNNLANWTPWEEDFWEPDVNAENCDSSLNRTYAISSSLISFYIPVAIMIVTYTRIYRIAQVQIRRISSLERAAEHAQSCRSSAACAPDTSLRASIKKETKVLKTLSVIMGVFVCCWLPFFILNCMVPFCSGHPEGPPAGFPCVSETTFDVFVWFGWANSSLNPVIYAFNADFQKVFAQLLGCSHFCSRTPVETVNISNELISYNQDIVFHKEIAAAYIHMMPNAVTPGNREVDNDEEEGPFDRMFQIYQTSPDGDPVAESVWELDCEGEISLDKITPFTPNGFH
Chain of 5-hydroxytryptamine receptor 1B (P28222 whole entry): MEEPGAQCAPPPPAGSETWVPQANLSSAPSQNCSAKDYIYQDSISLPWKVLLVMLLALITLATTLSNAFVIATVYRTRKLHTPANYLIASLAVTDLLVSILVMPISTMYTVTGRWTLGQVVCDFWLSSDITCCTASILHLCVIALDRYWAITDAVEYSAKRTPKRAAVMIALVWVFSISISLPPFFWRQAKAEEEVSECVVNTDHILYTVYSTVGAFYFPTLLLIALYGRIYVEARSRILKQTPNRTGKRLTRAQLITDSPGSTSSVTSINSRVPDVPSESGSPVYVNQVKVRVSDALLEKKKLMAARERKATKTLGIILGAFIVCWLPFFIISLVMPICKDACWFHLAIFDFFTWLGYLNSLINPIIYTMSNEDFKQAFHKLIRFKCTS
Chain of 5-hydroxytryptamine receptor 5A (P47898 whole entry): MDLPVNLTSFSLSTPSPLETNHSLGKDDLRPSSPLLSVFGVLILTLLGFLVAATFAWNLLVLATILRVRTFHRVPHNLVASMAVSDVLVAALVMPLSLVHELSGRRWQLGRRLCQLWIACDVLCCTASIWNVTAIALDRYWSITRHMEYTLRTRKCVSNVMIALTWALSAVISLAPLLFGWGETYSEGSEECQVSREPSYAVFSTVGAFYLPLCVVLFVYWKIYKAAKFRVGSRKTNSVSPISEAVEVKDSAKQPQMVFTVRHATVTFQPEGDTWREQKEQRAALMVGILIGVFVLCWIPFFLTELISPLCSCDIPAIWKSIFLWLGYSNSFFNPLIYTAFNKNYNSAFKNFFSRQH
Chain of Beta-3 adrenergic receptor (P13945 whole entry): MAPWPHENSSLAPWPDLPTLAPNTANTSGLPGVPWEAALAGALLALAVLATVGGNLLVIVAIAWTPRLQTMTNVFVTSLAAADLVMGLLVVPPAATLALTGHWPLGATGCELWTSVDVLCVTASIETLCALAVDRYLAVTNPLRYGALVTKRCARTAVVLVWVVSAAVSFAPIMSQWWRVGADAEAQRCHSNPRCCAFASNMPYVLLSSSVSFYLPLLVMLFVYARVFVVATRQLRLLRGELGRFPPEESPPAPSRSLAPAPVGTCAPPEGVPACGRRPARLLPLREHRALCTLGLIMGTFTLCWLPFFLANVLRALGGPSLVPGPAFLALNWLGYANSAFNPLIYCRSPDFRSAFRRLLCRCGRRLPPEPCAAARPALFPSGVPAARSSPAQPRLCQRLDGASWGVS
Chain of Muscarinic acetylcholine receptor M4 (P08173 whole entry): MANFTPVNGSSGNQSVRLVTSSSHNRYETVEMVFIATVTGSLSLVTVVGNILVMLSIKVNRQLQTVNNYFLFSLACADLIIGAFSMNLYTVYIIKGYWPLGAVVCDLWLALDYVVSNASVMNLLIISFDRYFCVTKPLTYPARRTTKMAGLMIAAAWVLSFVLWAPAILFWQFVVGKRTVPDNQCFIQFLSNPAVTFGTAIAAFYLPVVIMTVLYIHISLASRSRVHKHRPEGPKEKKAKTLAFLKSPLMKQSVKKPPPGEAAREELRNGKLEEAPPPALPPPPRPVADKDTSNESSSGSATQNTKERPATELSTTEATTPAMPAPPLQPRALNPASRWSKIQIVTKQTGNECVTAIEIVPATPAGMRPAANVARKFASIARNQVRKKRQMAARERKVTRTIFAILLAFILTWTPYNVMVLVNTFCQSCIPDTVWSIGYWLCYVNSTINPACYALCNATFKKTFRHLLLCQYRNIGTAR
Chain of Mu-type opioid receptor (P35372 whole entry): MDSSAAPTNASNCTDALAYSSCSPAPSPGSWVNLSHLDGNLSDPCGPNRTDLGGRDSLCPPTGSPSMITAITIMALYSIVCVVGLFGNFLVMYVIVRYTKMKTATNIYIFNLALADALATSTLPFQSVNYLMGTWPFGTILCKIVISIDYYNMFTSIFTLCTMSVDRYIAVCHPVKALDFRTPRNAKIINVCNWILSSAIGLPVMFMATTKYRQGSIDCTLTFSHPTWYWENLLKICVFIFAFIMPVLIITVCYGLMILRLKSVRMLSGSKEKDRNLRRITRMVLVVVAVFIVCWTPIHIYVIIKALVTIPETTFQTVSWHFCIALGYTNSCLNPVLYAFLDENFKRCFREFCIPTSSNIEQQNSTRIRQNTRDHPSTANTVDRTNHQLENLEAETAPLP
Chain of 5-hydroxytryptamine receptor 6 (P50406 whole entry): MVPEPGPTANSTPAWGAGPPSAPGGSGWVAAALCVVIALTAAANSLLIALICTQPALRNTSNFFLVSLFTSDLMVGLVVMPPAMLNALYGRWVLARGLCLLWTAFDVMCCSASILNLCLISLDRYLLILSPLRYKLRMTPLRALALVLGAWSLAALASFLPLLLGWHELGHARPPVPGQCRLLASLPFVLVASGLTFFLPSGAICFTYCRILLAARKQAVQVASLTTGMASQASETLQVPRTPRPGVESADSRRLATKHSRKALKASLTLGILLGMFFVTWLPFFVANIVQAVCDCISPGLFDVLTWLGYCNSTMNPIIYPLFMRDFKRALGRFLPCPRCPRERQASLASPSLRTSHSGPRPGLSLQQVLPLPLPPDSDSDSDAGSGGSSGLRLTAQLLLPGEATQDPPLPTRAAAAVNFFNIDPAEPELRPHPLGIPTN
Chain of Muscarinic acetylcholine receptor M5 (P08912 whole entry): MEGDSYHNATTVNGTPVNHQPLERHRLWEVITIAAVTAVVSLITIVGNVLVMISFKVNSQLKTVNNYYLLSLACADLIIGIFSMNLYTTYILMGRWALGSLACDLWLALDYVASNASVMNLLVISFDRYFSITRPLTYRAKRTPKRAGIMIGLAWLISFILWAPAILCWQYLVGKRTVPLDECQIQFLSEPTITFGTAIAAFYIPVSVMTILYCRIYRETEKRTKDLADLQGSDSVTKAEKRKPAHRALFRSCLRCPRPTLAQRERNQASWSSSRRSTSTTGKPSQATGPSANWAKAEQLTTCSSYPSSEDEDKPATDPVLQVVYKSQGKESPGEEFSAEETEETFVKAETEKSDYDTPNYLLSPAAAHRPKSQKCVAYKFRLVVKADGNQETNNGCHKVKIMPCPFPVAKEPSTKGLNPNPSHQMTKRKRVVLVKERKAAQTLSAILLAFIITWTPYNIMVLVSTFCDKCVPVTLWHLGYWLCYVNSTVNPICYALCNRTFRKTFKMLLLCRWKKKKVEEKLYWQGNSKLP

O=C(O)CN1CCC(CNC(=O)c2c3n(c4ccccc24)CCCO3)CC1
pKb [1]: 7.91
Ki [2]: 2.82 nM
logD [3]: -1.1

O=C(O)CCCCCCCCCCCN1CCC(CNC(=O)c2c3n(c4ccccc24)CCCO3)CC1
pKb [1]: 8.97
Ki [2]: 2.45 nM

CC(C)(C)OC(=O)CCCCCN1CCC(CNC(=O)c2c3n(c4ccccc24)CCCO3)CC1
pKb [1]: 9.89
Ki [2]: 0.0537 nM

O=C(CCCCN1CCC(CNC(=O)c2c3n(c4ccccc24)CCCO3)CC1)OCc1ccccc1
pKb [1]: 10.2
Ki [2]: 0.00145 nM

O=C(O)c1ccc(CN2CCC(CNC(=O)c3c4n(c5ccccc35)CCCO4)CC2)cc1
pKb [1]: 7.25
Ki [2]: 5.01 nM

COC(=O)CCCCCN1CCC(CNC(=O)c2c3n(c4ccccc24)CCCO3)CC1
pKb [1]: 9.13
Ki [2]: 0.107 nM
logD [3]: 2.2
Ki [4]: > 10 µM
Ki [5]: > 10 µM
Ki [6]: 3.16 µM
Ki [7]: > 10 µM
Ki [8]: 6.31 µM
Ki [9]: 0.316 µM
Ki [10]: > 10 µM
Ki [11]: 2.51 µM
Ki [12]: > 10 µM
Ki [13]: > 10 µM
Ki [14]: > 10 µM
Ki [15]: > 10 µM
Ki [16]: > 10 µM
Ki [17]: > 10 µM
Ki [18]: > 10 µM
Ki [19]: 1.26 µM
Ki [20]: > 10 µM
Ki [21]: > 10 µM
Ki [22]: > 10 µM
Ki [23]: > 10 µM
Ki (D(1A) dopamine receptor): > 10 µM
Ki (D(2) dopamine receptor): > 10 µM
Ki (D(3) dopamine receptor): > 10 µM
Ki (D(4) dopamine receptor): > 10 µM
Ki (D(1B) dopamine receptor): > 10 µM
Ki (Histamine H1 receptor): 1.26 µM
Ki (Histamine H2 receptor): 3.16 µM
Ki (Histamine H3 receptor): > 10 µM
Ki (Histamine H4 receptor): > 10 µM
Ki [24]: > 10 µM
Ki [25]: 2.51 µM
Ki [26]: > 10 µM
Ki [27]: > 10 µM
Ki [28]: > 10 µM
Ki [29]: > 10 µM
Ki [30]: > 10 µM
Ki (Mu-type opioid receptor): > 10 µM
pKi [31]: < 5
Ki [32]: 0.398 µM
pKi [33]: < 5
pKi [34]: < 5
Ki [35]: > 10 µM
Ki [36]: > 10 µM

CCOC(=O)CCCN1CCC(CNC(=O)c2c3n(c4ccccc24)CCCO3)CC1
pKb [1]: 9.43
Ki [2]: 0.102 nM
half-life [37]: 30 min

CCOC(=O)CCCN1CCC(CNC(=O)c2c[nH]c3ccccc23)CC1
pKb [1]: 5.84
Ki [38]: 0.107 µM

O=C(O)CCCCCN1CCC(CNC(=O)c2c3n(c4ccccc24)CCCO3)CC1
pKb [1]: 7.94
Ki [2]: 1.55 nM
logD [3]: -1.3
Ki [4]: > 10 µM
Ki [5]: > 10 µM
Ki [6]: > 10 µM
Ki [7]: > 10 µM
Ki [8]: > 10 µM
Ki [9]: > 10 µM
Ki [10]: > 10 µM
Ki [11]: > 10 µM
Ki [12]: > 10 µM
Ki [13]: > 10 µM
Ki [14]: > 10 µM
Ki [15]: > 10 µM
Ki [16]: > 10 µM
Ki [17]: > 10 µM
Ki [18]: > 10 µM
Ki [19]: > 10 µM
Ki [20]: > 10 µM
Ki [21]: > 10 µM
Ki [22]: > 10 µM
Ki [23]: > 10 µM
Ki (D(1A) dopamine receptor): > 10 µM
Ki (D(2) dopamine receptor): > 10 µM
Ki (D(3) dopamine receptor): > 10 µM
Ki (D(4) dopamine receptor): > 10 µM
Ki (D(1B) dopamine receptor): > 10 µM
Ki (Histamine H1 receptor): > 10 µM
Ki (Histamine H2 receptor): > 10 µM
Ki (Histamine H3 receptor): > 10 µM
Ki (Histamine H4 receptor): > 10 µM
Ki [24]: > 10 µM
Ki [25]: > 10 µM
Ki [26]: > 10 µM
Ki [27]: > 10 µM
Ki [28]: > 10 µM
Ki [29]: > 10 µM
Ki [30]: > 10 µM
Ki (Mu-type opioid receptor): > 10 µM
pKi [31]: < 5
pKi [33]: < 5
pKi [34]: < 5
Ki [35]: > 10 µM
Ki [36]: > 10 µM

CC(C)(C)C(=O)OCOC(=O)CCCCCN1CCC(CNC(=O)c2c3n(c4ccccc24)CCCO3)CC1
pKb [1]: 9.83
Ki [2]: 0.0646 nM

COC(=O)CCCCCCCCCCCN1CCC(CNC(=O)c2c3n(c4ccccc24)CCCO3)CC1
pKb [1]: 9.89
Ki [2]: 0.339 nM

O=C(O)CCN1CCC(CNC(=O)c2c3n(c4ccccc24)CCCO3)CC1
pKb [1]: 8.08
Ki [2]: 1.12 nM
logD [3]: -1.3

O=C(O)CCCCN1CCC(CNC(=O)c2c3n(c4ccccc24)CCCO3)CC1
pKb [1]: 8.1
Ki [2]: 2.04 nM
logD [3]: -1.3
